38 molecules from ChEMBL document CHEMBL3393005, “Design and synthesis of novel 2-pyrazoline-1-ethanone derivatives as selective MAO inhibitors” (Bioorg Med Chem, 2015) can be followed below.

Series [1] concerns the target T1, Amine oxidase [flavin-containing] A (Homo sapiens, UniProt P21397).
T1 sequence (P21397 whole entry): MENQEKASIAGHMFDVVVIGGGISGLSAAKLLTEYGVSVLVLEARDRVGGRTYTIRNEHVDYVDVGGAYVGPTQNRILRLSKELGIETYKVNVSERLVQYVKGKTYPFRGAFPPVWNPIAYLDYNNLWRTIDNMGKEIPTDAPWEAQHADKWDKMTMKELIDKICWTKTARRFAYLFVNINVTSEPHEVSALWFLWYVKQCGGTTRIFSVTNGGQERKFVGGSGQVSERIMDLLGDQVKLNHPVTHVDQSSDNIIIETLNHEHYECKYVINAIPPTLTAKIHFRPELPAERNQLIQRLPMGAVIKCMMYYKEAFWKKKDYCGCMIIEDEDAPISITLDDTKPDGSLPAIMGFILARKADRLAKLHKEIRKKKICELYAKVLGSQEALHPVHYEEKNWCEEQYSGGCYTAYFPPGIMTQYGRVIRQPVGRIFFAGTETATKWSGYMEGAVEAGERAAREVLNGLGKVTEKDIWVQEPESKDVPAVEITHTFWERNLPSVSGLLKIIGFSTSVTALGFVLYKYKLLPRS
As to the kind of experiment: Inhibition of human recombinant MAO-A using p-tyramine as substrate assessed as production of H2O2 incubated for 15 mins prior to substrate addition measured after 20 mins by microplate fluorescence reader analysis.

Series [2] concerns the target T2, Amine oxidase [flavin-containing] B (Homo sapiens, UniProt P27338).
T2 sequence (P27338 whole entry): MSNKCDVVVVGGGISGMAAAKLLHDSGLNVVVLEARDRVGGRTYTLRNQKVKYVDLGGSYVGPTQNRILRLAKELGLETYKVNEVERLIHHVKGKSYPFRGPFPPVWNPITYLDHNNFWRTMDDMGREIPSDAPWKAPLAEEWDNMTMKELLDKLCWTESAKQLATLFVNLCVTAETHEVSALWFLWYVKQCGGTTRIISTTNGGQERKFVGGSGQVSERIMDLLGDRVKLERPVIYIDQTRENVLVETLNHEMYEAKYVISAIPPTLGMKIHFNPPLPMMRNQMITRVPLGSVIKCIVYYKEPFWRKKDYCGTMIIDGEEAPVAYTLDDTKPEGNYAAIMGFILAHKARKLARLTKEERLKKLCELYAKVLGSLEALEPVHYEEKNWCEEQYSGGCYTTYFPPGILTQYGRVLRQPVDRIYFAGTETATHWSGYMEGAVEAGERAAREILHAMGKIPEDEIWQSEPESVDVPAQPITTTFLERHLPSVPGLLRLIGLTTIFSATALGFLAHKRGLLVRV
As to the kind of experiment: Inhibition of human recombinant MAO-B using p-tyramine as substrate assessed as production of H2O2 incubated for 15 mins prior to substrate addition measured after 20 mins by microplate fluorescence reader analysis.

For series [3], the species on record is Homo sapiens. Kind of series: Selectivity index, ratio of IC50 for human recombinant MAO-B to IC50 for human recombinant MAO-A. In short, it runs like this: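 SI = IC50(MAO-B)/IC50(MAO-A), both from the same Amplex Red/p-tyramine H2O2 fluorimetric assay. Each isoform came from microsomes of baculovirus-infected insect cells: MAO-A at 1.1 µg, MAO-B at 7.5 µg, matched to equal velocity.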

For series [4], the target named is T2, Amine oxidase [flavin-containing] B. As to the kind of experiment: Inhibition of human recombinant MAO-B using p-tyramine as substrate assessed as production of H2O2 incubated for 15 mins prior to substrate addition at 60 uM measured after 20 mins by microplate fluorescence reader analysis.
Series [5] has as its target T1, Amine oxidase [flavin-containing] A. As to the kind of experiment: Inhibition of human recombinant MAO-A using p-tyramine as substrate assessed as production of H2O2 incubated for 15 mins prior to substrate addition at 60 uM […] by microplate fluorescence reader analysis. The conditions noted are these: 20 min.

SMILES strings stand for the structures.

As for `COc1ccc(C2=NN(C(=O)CN3CCOCC3)C(c3cc(Cl)ccc3O)C2)cc1` (centres undefined), the results for the IC50 in series [1] and in series [2] were 18.3 µM and 56.5 µM, respectively. The Ratio IC50 in series [3] was 3.1.

`O=C(CN1CCOCC1)N1N=C(c2ccccc2)CC1c1ccccc1O` (centres undefined): the IC50 in series [1] came to 23.2 µM. Also, the Ratio IC50 in series [3] came to 2.6. Besides, the INH entry in series [4] is on record as “Not Active”.

Take `CC1=NN(C(=O)CN2CCNCC2)C(c2cc(Br)cc(Br)c2O)C1` (centres undefined): the IC50 in series [1] amounted to 2 µM. Moreover, the Ratio IC50 in series [3] was 30. The INH entry in series [4] is reported as “Not Active”.

For the molecule `COc1ccc(C2=NN(C(=O)CN3CCOCC3)C(c3ccccc3O)C2)cc1` (centres undefined), in series [1], the IC50 amounted to 24.5 µM. Further, the Ratio IC50 in series [3] was determined as 2.5. Also, the INH result in series [4] is given as “Not Active”.

Take `O=C(CN1CCOCC1)N1N=C(c2ccc(F)cc2)CC1c1ccccc1O` (centres undefined): in series [1], the IC50 worked out at 16.9 µM. In addition, the Ratio IC50 in series [3] is 3.6. In addition, the INH entry in series [4] was “Not Active”.

With `Cc1ccc(C2=NN(C(=O)CN3CCCCC3)C(c3cc(Cl)ccc3O)C2)cc1` (centres undefined), the IC50 in series [1] worked out at 14.4 µM; in series [2], 56.2 µM. The Ratio IC50 in series [3] was determined as 3.9.

For `O=C(CN1CCOCC1)N1N=C(c2ccc(Cl)cc2)CC1c1ccccc1O` (centres undefined), the IC50 in series [1] came to 21.2 µM; in series [2], 31.5 µM. Besides, the Ratio IC50 in series [3] was 1.5.

As for `O=C(Cn1ccnc1)N1N=C(c2ccc(F)cc2)CC1c1ccccc1O` (centres undefined), the IC50 in series [1] is 26.3 µM. Also, the Ratio IC50 in series [3] was determined as 2.3. Further, the INH entry in series [4] was “Not Active”.

With `O=C(CN1CCCCC1)N1N=C(c2ccc(F)cc2)CC1c1cc(Cl)ccc1O` (centres undefined), in series [1], the IC50 was 3.72 µM. Also, in series [3], the Ratio IC50 came out at 16.1. Also, in series [4], the INH result is listed as “Not Active”.

As to `CC1=NN(C(=O)CN2CCN(CCO)CC2)C(c2cc(Br)cc(Br)c2O)C1` (centres undefined), the IC50 in series [1] turned out to be 12.3 µM; in series [2], 42.3 µM. For the same molecule, in series [3], the Ratio IC50 was 3.4.

For the molecule `COc1ccc(C2=NN(C(=O)CN3CCCCC3)C(c3ccccc3O)C2)cc1` (centres undefined), the values for the IC50 in series [1] and in series [2] were 12.7 µM and 59.4 µM, respectively. In series [3], the Ratio IC50 was found to be 4.7.

Turning to `O=C(CN1CCCCC1)N1N=C(c2ccccc2)CC1c1ccccc1O` (centres undefined), the IC50 came out at 9.51 µM in series [1] and 50.6 µM in series [2]. Also, the Ratio IC50 in series [3] came to 5.3.

In the case of `COc1ccc(C2=NN(C(=O)Cn3ccnc3)C(c3cc(Cl)ccc3O)C2)cc1` (centres undefined), in series [5], the “inhibition (INH)” value was “Not Active”. The INH entry in series [4] is given as “Not Active”.

`O=C(Cn1ccnc1)N1N=C(c2ccccc2)CC1c1ccccc1O` (centres undefined): the IC50 in series [2] was 59.4 µM. The Ratio IC50 in series [3] was found to be 1. Also, in series [5], the “inhibition (INH)” value was “Not Active”.

On to `Cc1ccc(C2=NN(C(=O)Cn3ccnc3)C(c3cc(Cl)ccc3O)C2)cc1` (centres undefined), for which the IC50 in series [2] worked out at 16.1 µM. Besides, in series [3], the Ratio IC50 was determined as 0.27. Besides, the “inhibition (INH)” value in series [5] is reported as “Not Active”.

As for `O=C(CN1CCCCC1)N1N=C(c2ccc(Cl)cc2)CC1c1ccccc1O` (centres undefined), the IC50 came to 7.25 µM in series [1] and 40.1 µM in series [2]. In addition, in series [3], the Ratio IC50 amounted to 5.5.

For `Cc1ccc(C2=NN(C(=O)Cn3ccnc3)C(c3ccccc3O)C2)cc1` (centres undefined), the IC50 in series [2] was determined as 41.3 µM. The Ratio IC50 in series [3] was found to be 0.69. For the same molecule, the “inhibition (INH)” value in series [5] is “Not Active”.

Consider `O=C(CN1CCOCC1)N1N=C(c2ccc(Cl)cc2)CC1c1cc(Cl)ccc1O` (centres undefined), for which the values for the IC50 in series [1] and in series [2] were 31.2 µM and 55.1 µM, respectively. Also, the Ratio IC50 in series [3] stood at 1.8.

On to `O=C(CN1CCNCC1)N1N=C(c2ccc(F)cc2)CC1c1cc(Cl)ccc1O` (centres undefined), for which the IC50 in series [1] stood at 2.4 µM; in series [2] it was 58.9 µM. The Ratio IC50 in series [3] was 24.5.

`CC1=NN(C(=O)CN2CCCCC2)C(c2cc(Cl)ccc2O)C1` (centres undefined): the values for the IC50 in series [1] and in series [2] were 10.5 µM and 55.9 µM, respectively. Moreover, the Ratio IC50 in series [3] is 5.3.

For the molecule `CC1=NN(C(=O)CN2CCC(O)CC2)C(c2cc(Br)cc(Br)c2O)C1` (centres undefined), in series [1], the IC50 is 12.4 µM. The Ratio IC50 in series [3] amounted to 4.8. The INH entry in series [4] was “Not Active”.

For `Cc1ccc(C2=NN(C(=O)CN3CCOCC3)C(c3ccccc3O)C2)cc1` (centres undefined), the IC50 in series [1] stood at 20 µM. Moreover, the Ratio IC50 in series [3] worked out at 3. The INH entry in series [4] was “Not Active”.

For `O=C(CN1CCOCC1)N1N=C(c2ccc(F)cc2)CC1c1cc(Cl)ccc1O` (centres undefined), the results for the IC50 in series [1] and in series [2] were 24.3 µM and 30.2 µM, respectively. Also, the Ratio IC50 in series [3] was 1.2.

For the molecule `CC1=NN(C(=O)CN2CCC(CO)CC2)C(c2cc(Br)cc(Br)c2O)C1` (centres undefined), the IC50 in series [1] stood at 25.7 µM; in series [2], 30.1 µM. Further, the Ratio IC50 in series [3] is 1.2.

`Cc1ccc(C2=NN(C(=O)CN3CCCCC3)C(c3ccccc3O)C2)cc1` (centres undefined): the IC50 was 11.3 µM in series [1] and 45.6 µM in series [2]. In addition, the Ratio IC50 in series [3] was 4.

As to `O=C(CN1CCCCC1)N1N=C(c2ccc(Cl)cc2)CC1c1cc(Cl)ccc1O` (centres undefined), the IC50 in series [1] was 6.01 µM; in series [2], 44.1 µM. Besides, the Ratio IC50 in series [3] amounted to 7.3.

In the case of `COc1ccc(C2=NN(C(=O)CN3CCCCC3)C(c3cc(Cl)ccc3O)C2)cc1` (centres undefined), in series [1], the IC50 was 9.65 µM. Moreover, the Ratio IC50 in series [3] amounted to 6.2. Moreover, in series [4], the INH result was “Not Active”.

With `CC1=NN(C(=O)CN2CCC(=O)CC2)C(c2cc(Br)cc(Br)c2O)C1` (centres undefined), the IC50 was 8.38 µM in series [1] and 58.9 µM in series [2]. Also, in series [3], the Ratio IC50 was 7.

Regarding `COc1ccc(C2=NN(C(=O)Cn3ccnc3)C(c3ccccc3O)C2)cc1` (centres undefined), the “inhibition (INH)” value in series [5] is “Not Active”. In series [4], the INH entry is given as “Not Active”.

As to `Cc1ccc(C2=NN(C(=O)CBr)C(c3cc(Cl)ccc3O)C2)cc1` (centres undefined), the IC50 in series [1] is 5.22 µM. Moreover, the Ratio IC50 in series [3] worked out at 11.5. In addition, the INH entry in series [4] is “Not Active”.

As for `Cc1ccc(C2=NN(C(=O)CN3CCOCC3)C(c3cc(Cl)ccc3O)C2)cc1` (centres undefined), the IC50 in series [1] came to 27 µM. Further, the Ratio IC50 in series [3] stood at 2.2. In addition, the INH entry in series [4] is “Not Active”.

Regarding `O=C(CN1CCCCC1)N1N=C(c2ccc(F)cc2)CC1c1ccccc1O` (centres undefined), the IC50 in series [1] was 8.02 µM; in series [2], 47.4 µM. Moreover, the Ratio IC50 in series [3] is 5.9.

For the molecule `CC1=NN(C(=O)Cn2ccnc2)C(c2cc(Cl)ccc2O)C1` (centres undefined), the IC50 in series [1] is 30.3 µM. Besides, the Ratio IC50 in series [3] is 2. The INH entry in series [4] is listed as “Not Active”.

For `O=C(CBr)N1N=C(c2ccc(F)cc2)CC1c1ccccc1O` (centres undefined), the IC50 in series [1] was found to be 6 µM; in series [2], 52.9 µM. For the same molecule, the Ratio IC50 in series [3] was 8.8.

`CC1=NN(C(=O)CN2CCOCC2)C(c2cc(Cl)ccc2O)C1` (centres undefined): the IC50 in series [1] was found to be 13.1 µM; in series [2] it was 41.8 µM. Further, in series [3], the Ratio IC50 came to 3.2.

Turning to `CC1=NN(C(=O)CN2CCCCC2)C(c2cc(Br)cc(Br)c2O)C1` (centres undefined), the figures for the IC50 in series [1] and in series [2] were 7.8 µM and 49.9 µM, respectively. The Ratio IC50 in series [3] was 6.4.

As to `O=C(Cn1ccnc1)N1N=C(c2ccc(F)cc2)CC1c1cc(Cl)ccc1O` (centres undefined), the “inhibition (INH)” value in series [5] is on record as “Not Active”. The INH entry in series [4] is “Not Active”.

As to `C#CCN(C)[C@H](C)Cc1ccccc1` [SELEGILINE], the “inhibition (INH)” value in series [5] was “Not Active”.

A word on the IC50: it is the concentration that inhibits the measured activity by half.
